Laboratory results: ChEMBL document CHEMBL1687712, “Antiviral effects of lamivudine, emtricitabine, adefovir dipivoxil, and tenofovir disoproxil fumarate administered orally alone and in combination to woodchucks with chronic woodchuck hepatitis virus infection” (Antimicrob Agents Chemother, 2008)
Activity calls are given as the source filed them. The calls are words filed in the database; no cut-off is given here.

Key:
[1] = test system: Woodchuck hepatitis virus; assay: Antiviral activity against Woodchuck hepatitis virus infected in woodchuck assessed as reduction of viral DNA replicative intermediate level per ug of total cell DNA at 15 mg/kg, po qd measured on 36th week on 48 weeks study (reference value: 1132 +/- 738 pg); type: functional
Procedure, shortened: (§1)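 Chronic WHV-carrier woodchucks, 5 per group, 15 mg/kg/day oral once daily for 48 weeks in liquid diet. Needle liver biopsies were snap-frozen in liquid nitrogen and stored at −70°C. Hepatic WHV DNA replicative intermediates were quantified by Southern blot (pg/μg total cell DNA) and WHV RNA by Northern blot; group means ± SD were compared with pretreatment and placebo.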

[2] = test system: Woodchuck hepatitis virus; assay: Antiviral activity against Woodchuck hepatitis virus infected in woodchuck assessed as frequency of hepatocytes expressing viral antigen at 15 mg/kg, po qd for 48 weeks measured on 60th week; type: functional, Hepatocyte
Procedure, shortened: (§2)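 Chronic WHV-carrier woodchucks, 5 per group, given 15 mg/kg/day orally once daily for 48 weeks in liquid diet; placebo is diet alone. Liver biopsies at pretreatment, weeks 12, 36, 48 and 12 weeks after withdrawal. Cytoplasmic WHsAg staining scored 0–4: 1 ≤1%, 2 ≤2%, 3 ≤5%, 4 ≥10% of hepatocytes.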

[3] = test system: Woodchuck hepatitis virus; assay: Antiviral activity against Woodchuck hepatitis virus infected in woodchuck assessed as absent of lesion in portal hepatitis at 15 mg/kg, po qd measured on 12th week on 48 weeks study; type: functional, organism-based; set-up: dose 15 mg/kg
Procedure, shortened: (§3)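 Adult chronic WHV-carrier woodchucks (neonatally inoculated), 5 per group, given drug once daily by dose syringe in semisynthetic liquid diet, for 48 weeks; placebo got diet alone. Ultrasound-guided needle liver biopsies under ketamine/xylazine anesthesia at pretreatment, weeks 12, 36, 48 and 12 weeks post-withdrawal. Biopsies were formalin-fixed, paraffin-embedded and H&E stained. Portal and lobular hepatitis were graded 0 (absent) to 4 (most severe).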

[4] = test system: Woodchuck hepatitis virus; assay: Antiviral activity against Woodchuck hepatitis virus infected in woodchuck assessed as reduction of viral antigen level in serum at 15 mg/kg, po qd measured on 36th week on 48 weeks study (reference value: 3.8 +/- 1.3 log10 ng/ml); type: functional
[5] = test system: Woodchuck hepatitis virus; assay: Antiviral activity against Woodchuck hepatitis virus infected in woodchuck assessed as reduction of viral antigen level in serum at 15 mg/kg, po qd for 48 weeks (reference value: 3.8 +/- 1.3 log10 ng/ml); type: functional
[6] = test system: Woodchuck hepatitis virus; assay: Antiviral activity against Woodchuck hepatitis virus infected in woodchuck assessed as reduction of viral antigen level in serum at 15 mg/kg, po qd for 48 weeks measured on 60th week (reference value: 3.3 +/- 1.6 log10 ng/ml); type: functional
[7] = test system: Woodchuck hepatitis virus; assay: Antiviral activity against Woodchuck hepatitis virus infected in woodchuck assessed as reduction of viral DNA replicative intermediate level per ug of total cell DNA at 15 mg/kg, po qd for 48 weeks (reference value: 995 +/- 736 pg); type: functional; procedure, shortened: as §1
[8] = test system: Woodchuck hepatitis virus; assay: Antiviral activity against Woodchuck hepatitis virus infected in woodchuck assessed as reduction of viral RNA level per ug of total cell DNA at 15 mg/kg, po qd for 48 weeks (reference value: 34 +/- 20 pg); type: functional; procedure, shortened: as §1
[9] = test system: Woodchuck hepatitis virus; assay: Antiviral activity against Woodchuck hepatitis virus infected in woodchuck assessed as reduction of viral RNA level per ug of total cell DNA at 15 mg/kg, po qd for 48 weeks measured on 60th week (reference value: 27 pg); type: functional; procedure, shortened: as §1
[10] = test system: Woodchuck hepatitis virus; assay: Antiviral activity against Woodchuck hepatitis virus infected in woodchuck assessed as reduction of viral antigen positive hepatocytes at 15 mg/kg, po qd measured on 36th week on 48 weeks study (reference value: 41 +/- 25 %); type: functional, Hepatocyte; set-up: scale not given: the % may be the effect or the level left
Procedure, shortened: (§4)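 Chronic WHV-carrier woodchucks, 5 per group, 15 mg/kg/day oral once daily for 48 weeks in liquid diet. Liver biopsies were taken at pretreatment, weeks 12, 36, 48 and week 60. Percentage of hepatocytes positive for WHcAg was given as group mean ± SD and compared with pretreatment and placebo.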

[11] = test system: Woodchuck hepatitis virus; assay: Antiviral activity against Woodchuck hepatitis virus infected in woodchuck assessed as reduction of viral antigen positive hepatocytes at 15 mg/kg, po qd for 48 weeks study (reference value: 35 +/- 27 %); type: functional, Hepatocyte; set-up: scale not given: the % may be the effect or the level left; procedure, shortened: as §4
[12] = test system: Woodchuck hepatitis virus; assay: Antiviral activity against Woodchuck hepatitis virus infected in woodchuck assessed as reduction of viral antigen positive hepatocytes at 15 mg/kg, po qd for 48 weeks measured on 60th week (reference value: 26 %); type: functional, Hepatocyte; set-up: scale not given: the % may be the effect or the level left; procedure, shortened: as §4
[13] = test system: Woodchuck hepatitis virus; assay: Antiviral activity against Woodchuck hepatitis virus infected in woodchuck assessed as frequency of hepatocytes expressing viral antigen at 15 mg/kg, po qd measured on 36th week on 48 weeks study; type: functional, Hepatocyte; procedure, shortened: as §2
[14] = test system: Woodchuck hepatitis virus; assay: Antiviral activity against Woodchuck hepatitis virus infected in woodchuck assessed as absent of lesion in portal hepatitis at 15 mg/kg, po qd for 48 weeks; type: functional, organism-based; set-up: dose 15 mg/kg; procedure, shortened: as §3
[15] = test system: Woodchuck hepatitis virus; assay: Antiviral activity against Woodchuck hepatitis virus infected in woodchuck assessed as absent of lesion in portal hepatitis at 15 mg/kg, po qd for 48 weeks measured on 60th week; type: functional, organism-based; set-up: dose 15 mg/kg
Procedure, shortened: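 Chronic WHV-carrier adult woodchucks (inoculated at 3 days of age), 5 per group, dosed orally once daily for 48 weeks by dose syringe, drug in saline suspended in semisynthetic liquid diet; placebo is diet alone. Ultrasound-guided needle liver biopsies under ketamine/xylazine, formalin-fixed, H&E stained; portal and lobular hepatitis graded 0 (absent) to 4 (most severe).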

[16] = test system: Woodchuck hepatitis virus; assay: Antiviral activity against Woodchuck hepatitis virus infected in woodchuck assessed as absent of lesion in lobular hepatitis at 15 mg/kg, po qd measured on 12th week on 48 weeks study; type: functional, organism-based; set-up: dose 15 mg/kg; procedure, shortened: as §3
[17] = test system: Marmota monax; assay: Toxicity in Woodchuck hepatitis virus infected woodchuck assessed as change in body weight at 15 mg/kg, po qd for 48 weeks measured up to 60 weeks; type: organism-based; set-up: dose 15 mg/kg, route oral; conditions: in vivo
Procedure, shortened: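 Chronic WHV-carrier woodchucks, 5 per group, were dosed orally once daily in liquid diet for 48 weeks, with a placebo diet-only group. Body weights were monitored. Complete blood counts were taken 2 weeks pretreatment, at weeks 12, 36 and 48 of treatment, and 12 weeks after withdrawal. Values were compared with placebo controls.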

[18] = test system: Marmota monax; assay: Toxicity in Woodchuck hepatitis virus infected woodchuck assessed as increase of liver sorbitol dehydrogenase activity at 15 mg/kg, po qd measured on 4 to 24 weeks on 48 week study; type: organism-based; set-up: dose 15 mg/kg, route oral; conditions: in vivo
Procedure, shortened: (§5)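 Woodchucks chronically infected with WHV, 5 per group, received oral drug once daily in liquid diet for 48 weeks; placebo got diet only. Serum chemistry (GGT, ALP, ALT, AST, SDH, among others) was run 2 weeks pretreatment, at week 0, every other week to week 12, then monthly to week 48. Sampling continued at 2, 4, 6, 8 and 12 weeks post-treatment.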

[19] = test system: Marmota monax; assay: Toxicity in Woodchuck hepatitis virus infected woodchuck assessed as increase of liver sorbitol dehydrogenase activity at 15 mg/kg, po qd measured on 28 to 48 weeks on 48 week study; type: organism-based; set-up: dose 15 mg/kg, route oral; conditions: in vivo; procedure, shortened: as §5
[20] = test system: Marmota monax; assay: Toxicity in Woodchuck hepatitis virus infected woodchuck assessed as increase of serum gamma-glutamyltransferase activity at 15 mg/kg, po qd for 48 weeks; type: organism-based; set-up: dose 15 mg/kg, route oral; conditions: in vivo, 8064 h; procedure, shortened: as §5
[21] = test system: Marmota monax; assay: Toxicity in Woodchuck hepatitis virus infected woodchuck assessed as increase of liver alanine aminotransferase activity at 15 mg/kg, po qd for 48 weeks; type: organism-based; set-up: dose 15 mg/kg, route oral; conditions: in vivo, 8064 h; procedure, shortened: as §5
[22] = test system: Marmota monax; assay: Toxicity in Woodchuck hepatitis virus infected woodchuck assessed as increase of liver alkaline phosphatase activity at 15 mg/kg, po qd for 48 weeks; type: organism-based; set-up: dose 15 mg/kg, route oral; conditions: in vivo, 8064 h; procedure, shortened: as §5

Compound: CC(C)OC(=O)OCOP(=O)(CO[C@H](C)Cn1cnc2c(N)ncnc21)OCOC(=O)OC(C)C.O=C(O)/C=C/C(=O)O [TENOFOVIR DISOPROXIL FUMARATE]
- Activity [1]: 443 pg
- Activity [2]: 2%
- Activity [3]: Active
- Activity [4]: 2.9 log10ng/ml
- Activity [5]: 3.6 log10ng/ml
- Activity [6]: 4 log10ng/ml
- Activity [7]: 704 pg
- Activity [8]: 31 pg
- Activity [9]: 34 pg
- Activity [10]: 20%
- Activity [11]: 26%
- Activity [12]: 39%
- Activity [13]: 1%
- Activity [14]: Active
- Activity [15]: Active
- Activity [16]: Active
- Activity [17]: Non-toxic
- Activity [18]: Toxic
- Activity [19]: Toxic
- Activity [20]: Toxic
- Activity [21]: Toxic
- Activity [22]: Toxic

Compound: CC(C)(C)C(=O)OCOP(=O)(COCCn1cnc2c(N)ncnc21)OCOC(=O)C(C)(C)C [ADEFOVIR DIPIVOXIL]
- Activity [1]: 324 pg
- Activity [2]: 1%
- Activity [3]: Active
- Activity [4]: 4.8 log10ng/ml
- Activity [5]: 4.1 log10ng/ml
- Activity [6]: 5 log10ng/ml
- Activity [7]: 151 pg
- Activity [8]: 24 pg
- Activity [9]: 46 pg
- Activity [10]: 45%
- Activity [11]: 13%
- Activity [12]: 48%
- Activity [13]: 5%
- Activity [14]: Active
- Activity [15]: Active
- Activity [16]: Active
- Activity [17]: Non-toxic
- Activity [18]: Toxic
- Activity [19]: Toxic
- Activity [20]: Toxic
- Activity [21]: Toxic
- Activity [22]: Toxic
